Drawing on ChEMBL document CHEMBL1124746, “Synthesis and antitumor evaluation in mice of certain 7-deazapurine (pyrrolo[2,3-d]pyrimidine) and 3-deazapurine (imidazo[4,5-c]pyridine) nucleosides structurally related to sulfenosine, sulfinosine, and sulfonosine” (1990), this text covers T/C and Cells killed for 14 compounds.

Assay [1] concerns L1210. The assay is described as follows: Tested for post inoculation lifespan in L1210-inoculated mice at dose 288 mg/kg administered intraperitoneally. It is filed as functional, Mus musculus. As to conditions: route intraperitoneal. In short, it runs like this: (§1)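 Female BDF1 mice (~18 g) were inoculated ip on day 0 with 1 × 10⁶ L1210 cells and treated once ip 24 h later with drug in water (0.01 mL/g); saline controls. Groups had six mice. %T/C = mean life span treated / mean life span control × 100, with T/C ≥ 125 taken as significant. Deaths were assigned to leukemia or drug toxicity by timing and necropsy.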

Assay [2] concerns L1210. The assay is described as follows: Tested for percent of L1210 cells killed by dose 288 mg/kg administered intraperitoneally. It is filed as functional, Mus musculus. The conditions noted are these: route intraperitoneal. In short, it runs like this:
(§2)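 Female BDF1 mice (~18 g) were inoculated ip on day 0 with 1 × 10⁶ murine L1210 leukemia cells. They got a single ip bolus 24 h later of drug freshly dissolved in water, at 0.01 mL/g body weight. Controls received saline. The percentage of cells killed was estimated from residual leukemia body burden, using inoculum-response data relating inoculum size to postinoculation life span.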

The test system of assay [3] is L1210. The assay is described as follows: Tested for percent of L1210 cells killed by dose 173 mg/kg administered intraperitoneally. As to conditions: route intraperitoneal. It is filed as functional, Mus musculus. In short, it runs like this:
as §2

The subject of assay [4] is L1210. Put plainly: Tested for post inoculation lifespan in L1210-inoculated mice at dose 173 mg/kg administered intraperitoneally. It counts as functional, Mus musculus. As to conditions: route intraperitoneal. In short, it runs like this: as §1
In assay [5] the test system is L1210. Put plainly: Tested for post inoculation lifespan in L1210-inoculated mice at dose 62 mg/kg administered intraperitoneally. It is filed as functional, Mus musculus. The conditions noted are these: route intraperitoneal. In short, it runs like this: as §1
Assay [6] deals with L1210. The assay is described as follows: Tested for percent of L1210 cells killed by dose 62 mg/kg administered intraperitoneally. It is filed as functional, Mus musculus. As to conditions: route intraperitoneal. In short, it runs like this: as §2
For assay [7], the system named is L1210. The assay is described as follows: Tested for post inoculation lifespan in L1210-inoculated mice at dose 104 mg/kg administered intraperitoneally. It counts as functional, Mus musculus. The conditions noted are these: route intraperitoneal. In short, it runs like this:
as §1

In assay [8] the test system is L1210. The assay is described as follows: Tested for percent of L1210 cells killed by dose 104 mg/kg administered intraperitoneally. As to conditions: route intraperitoneal. It counts as functional, Mus musculus. In short, it runs like this:
as §2

Assay [9] deals with L1210. The assay is described as follows: Tested for post inoculation lifespan in L1210-inoculated mice at dose 480 mg/kg administered intraperitoneally. It counts as functional, Mus musculus. The conditions noted are these: route intraperitoneal. In short, it runs like this:
as §1

The subject of assay [10] is L1210. Put plainly: Tested for percent of L1210 cells killed by dose 480 mg/kg administered intraperitoneally. It counts as functional, Mus musculus. The conditions noted are these: route intraperitoneal. In short, it runs like this: as §2
Assay [11] relates to L1210. Put plainly: Tested for percent of L1210 cells killed by dose 173 mg/kg administered intraperitoneally. As to conditions: Mus musculus, route intraperitoneal.
Assay [12] relates to L1210. Put plainly: Tested for post inoculation lifespan in L1210-inoculated mice at dose 800 mg/kg administered intraperitoneally. It is filed as functional, Mus musculus. As to conditions: route intraperitoneal. In short, it runs like this:
as §1

Assay [13] concerns L1210. Put plainly: Tested for percent of L1210 cells killed by dose 800 mg/kg administered intraperitoneally. It is filed as functional, Mus musculus. As to conditions: route intraperitoneal. In short, it runs like this: as §2
Assay [14] concerns L1210. Put plainly: Tested for post inoculation lifespan in L1210-inoculated mice at dose 37 mg/kg administered intraperitoneally. As to conditions: route intraperitoneal. It counts as functional, Mus musculus. In short, it runs like this: as §1
The test system of assay [15] is L1210. The assay is described as follows: Tested for percent of L1210 cells killed by dose 37 mg/kg administered intraperitoneally. It counts as functional, Mus musculus. The conditions noted are these: route intraperitoneal. In short, it runs like this: as §2

The term T/C denotes the ratio of treated to control. Turning to `NS(=O)(=O)c1ncnc2c1ccn2[C@H]1C[C@H](O)[C@@H](CO)O1`, in the assay on L1210 [1], the T/C is listed as 113%. For the same compound, the Cells killed with L1210 [2] is listed as 67.94%.
For the compound `Nc1nc([S+](N)[O-])c2ccn([C@@H]3C[C@@H](O)[C@H](CO)O3)c2n1` (stereo partly drawn), in the assay with L1210 [3], the Cells killed turned out to be 0%. In addition, the T/C in the assay with L1210 [4] is 100%.
Compound `OC[C@H]1O[C@@H](n2ccc3c(S)ncnc32)C[C@@H]1O` gave a T/C in the assay on L1210 [5] of 96%. This compound yielded a Cells killed with L1210 [6] of 0%.
For `NSc1ncnc2c1ccn2[C@H]1C[C@H](O)[C@@H](CO)O1`, the T/C with L1210 [7] is 101%. The Cells killed with L1210 [8] came out at 2%.
For `N[S+]([O-])c1ncnc2c1ccn2[C@@H]1C[C@@H](O)[C@H](CO)O1` (stereo partly drawn), the T/C in the assay on L1210 [9] is recorded as 112%. Besides, in the assay with L1210 [10], the Cells killed stood at 60.59%.
In the assay with L1210 [11], `NSc1nc(N)nc2c1ccn2[C@H]1C[C@H](O)[C@@H](CO)O1` displayed a Cells killed of 46.64%. The T/C in the assay with L1210 [4] is 112%.
As for `Nc1nc(S)c2ccn([C@H]3C[C@H](O)[C@@H](CO)O3)c2n1`, in the assay with L1210 [7], the T/C was 105%. This compound showed a Cells killed in the assay on L1210 [8] of 35.63%.
Take `Nc1cc2c(ncn2C2O[C@H](CO)[C@@H](O)[C@H]2O)c(S)n1` (stereo partly drawn): the T/C in the assay with L1210 [7] is on record as 93%. In addition, the Cells killed in the assay on L1210 [8] is listed as 0%.
On to `Nc1nc([S+](N)[O-])c2ccn(C3O[C@H](CO)[C@@H](O)[C@H]3O)c2n1` (stereo partly drawn), for which, in the assay on L1210 [1], the T/C was 115%. The compound further yielded a Cells killed in the assay with L1210 [2] of 76.93%.
Consider `Nc1cc2c(ncn2C2O[C@H](CO)[C@@H](O)[C@H]2O)c([S+](N)[O-])n1` (stereo partly drawn), for which, in the assay with L1210 [12], the T/C was 102%. Further, in the assay with L1210 [13], the Cells killed worked out at 16.32%.
The compound `NSc1nc(N)cc2c1ncn2C1O[C@H](CO)[C@@H](O)[C@H]1O` (stereo partly drawn) registered a T/C in the assay with L1210 [5] of 103%. The compound also yielded a Cells killed in the assay with L1210 [6] of 21.86%.
For the compound `Nc1nc(S(N)(=O)=O)c2ccn(C3O[C@H](CO)[C@@H](O)[C@H]3O)c2n1` (stereo partly drawn), the T/C with L1210 [9] worked out at 100%. The compound further registered a Cells killed with L1210 [10] of 0%.
For the compound `Nc1nc(S)c2ccn(C3O[C@H](CO)[C@@H](O)[C@H]3O)c2n1` (stereo partly drawn), the T/C in the assay on L1210 [14] turned out to be 90%. The compound also returned a Cells killed in the assay with L1210 [15] of 0%.
`NSc1nc(N)nc2c1ccn2C1O[C@H](CO)[C@@H](O)[C@H]1O` (stereo partly drawn): in the assay with L1210 [7], the T/C turned out to be 111%. The compound further had a Cells killed in the assay with L1210 [8] of 66.6%.
